Measurements taken from ChEMBL document CHEMBL1138322 (J Med Chem, 2007).
pEC50, pIC50: −log10 of the molar value. Active and inactive are the calls of the source. The calls are words filed in the database; no cut-off is given here.

What was measured:
[1] = Cmax in mouse at 1 mg/kg, iv or 2 mg/kg, po; assay type: ADME, organism-based; settings: in vivo
In short: (§1)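 Mouse PK. Intravenous dose 1 mg/kg and oral dose 2 mg/kg, both given in DMSO/PEG400/water (5:40:55 v:v:v).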

[2] = Oral bioavailability in mouse at 2 mg/kg, po; assay type: ADME, organism-based; settings: in vivo; in short: as §1
[3] = target: T1, Cytochrome P450 2C8 (Homo sapiens, UniProt P10632); test: Inhibition of CYP2C8 in human liver microsomes; assay type: ADME, Microsome
T1 sequence (P10632 whole entry): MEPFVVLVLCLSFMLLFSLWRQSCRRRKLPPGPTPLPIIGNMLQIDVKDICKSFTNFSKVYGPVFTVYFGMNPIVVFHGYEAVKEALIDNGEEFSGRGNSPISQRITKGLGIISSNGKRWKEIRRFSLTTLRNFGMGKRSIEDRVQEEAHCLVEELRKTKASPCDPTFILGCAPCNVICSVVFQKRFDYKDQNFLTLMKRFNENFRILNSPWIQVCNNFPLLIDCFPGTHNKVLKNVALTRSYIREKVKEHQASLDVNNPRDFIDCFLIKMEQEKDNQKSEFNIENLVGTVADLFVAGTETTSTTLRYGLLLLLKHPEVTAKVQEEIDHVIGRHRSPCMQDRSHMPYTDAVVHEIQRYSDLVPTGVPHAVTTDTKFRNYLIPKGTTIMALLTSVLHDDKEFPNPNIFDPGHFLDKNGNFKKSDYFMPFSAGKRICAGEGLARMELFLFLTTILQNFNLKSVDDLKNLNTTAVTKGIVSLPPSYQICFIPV
In short: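 Human liver microsome CYP2C8 inhibition with taxol as substrate and montelukast as positive control; IC50 reported.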

[4] = Volume of distribution at steady state in mouse at 1 mg/kg, iv or 2 mg/kg, po; assay type: ADME, organism-based; settings: in vivo, read-out: Vdss; in short: as §1
[5] = target: Cytochrome P450 2C9 (Homo sapiens, UniProt P11712); test: Inhibition of CYP2C9 in human liver microsomes; assay type: ADME, Microsome
Cytochrome P450 2C9, sequence (P11712 whole entry): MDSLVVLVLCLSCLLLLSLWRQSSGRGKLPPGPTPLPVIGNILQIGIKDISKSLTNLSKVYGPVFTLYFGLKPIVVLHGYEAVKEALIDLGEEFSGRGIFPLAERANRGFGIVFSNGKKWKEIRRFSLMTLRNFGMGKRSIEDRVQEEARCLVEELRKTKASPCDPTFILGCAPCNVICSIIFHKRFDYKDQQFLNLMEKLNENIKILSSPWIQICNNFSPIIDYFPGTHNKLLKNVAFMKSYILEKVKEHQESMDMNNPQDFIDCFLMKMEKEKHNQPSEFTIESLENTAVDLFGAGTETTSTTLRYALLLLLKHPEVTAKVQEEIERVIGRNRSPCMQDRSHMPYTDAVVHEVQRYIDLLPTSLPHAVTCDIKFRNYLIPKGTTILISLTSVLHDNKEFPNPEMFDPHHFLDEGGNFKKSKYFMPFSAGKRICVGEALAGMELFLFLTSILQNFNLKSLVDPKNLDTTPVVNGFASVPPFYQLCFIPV

[6] = Clearance in mouse at 1 mg/kg, iv or 2 mg/kg, po; assay type: ADME, organism-based; settings: in vivo; in short: as §1
[7] = Half life in mouse at 1 mg/kg, iv or 2 mg/kg, po; assay type: ADME, organism-based; settings: in vivo; in short: as §1
[8] = test system: Adipocyte; test: Inhibition of lipolysis in human adipocytes; assay type: functional, cell-based
In short: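 Inhibition of lipolysis in human adipocytes, read as reduction of free fatty acid release.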

[9] = Therapeutic index, ratio of vasodilating effect to IC50 for FFA reduction in mouse; assay type: organism-based; settings: in vivo
In short: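 Mouse ear vasodilation (flushing) measured as the change in blood perfusion by laser Doppler flowmetry after i.p. dosing in 5% DMSO/40% PEG400/55% water, with plasma drug level taken post-dose. Plasma FFA reduction was measured after p.o. dosing, with compound and FFA plasma levels at 15 min. TI = minimum plasma level inducing flushing ÷ in vivo IC50 for FFA reduction.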

[10] = Plasma concentration in mouse at 100 mg/kg, ip after 15 mins; assay type: ADME, organism-based; set-up: dose 100 mg/kg, route intraperitoneal
In short: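 After an i.p. dose in the mouse ear vasodilation study, plasma compound level measured at 15 min post-dose.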

[11] = target: T2, Hydroxycarboxylic acid receptor 2 (Mus musculus, UniProt Q9EP66); test: Agonist activity at mouse GPR109A by [35S]GTP-gamma-S binding assay; assay type: functional
T2 sequence (Q9EP66 whole entry): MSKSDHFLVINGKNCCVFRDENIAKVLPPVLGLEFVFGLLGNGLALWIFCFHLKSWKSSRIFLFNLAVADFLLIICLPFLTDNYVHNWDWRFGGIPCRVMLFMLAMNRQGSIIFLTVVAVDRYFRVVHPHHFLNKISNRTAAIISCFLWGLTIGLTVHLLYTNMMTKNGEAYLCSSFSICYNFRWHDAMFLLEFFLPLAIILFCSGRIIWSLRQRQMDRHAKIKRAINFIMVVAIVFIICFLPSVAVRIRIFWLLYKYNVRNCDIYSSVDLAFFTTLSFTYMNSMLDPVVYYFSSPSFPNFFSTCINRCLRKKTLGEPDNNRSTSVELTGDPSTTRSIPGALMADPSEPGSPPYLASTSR

[12] = target: T2, Hydroxycarboxylic acid receptor 2; test: Displacement of [3H]niacin from mouse GPR109A
[13] = test system: Mus musculus; test: Reduction of plasma free fatty acid levels in po dosed mouse after 15 mins; assay type: functional, organism-based; settings: for ED50: po
In short: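 Mice dosed orally. Plasma free fatty acids and plasma compound level both measured at 15 min post-dosing.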

[14] = test system: Mus musculus; test: Vasodilation effect in mouse ear at 100 mg/kg, ip; assay type: functional, organism-based; set-up: dose 100 mg/kg
In short: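 Flushing model in mice. Compound given i.p. in 5% DMSO/40% PEG400/55% water. Vasodilation read as the change in ear blood perfusion by laser Doppler flowmetry.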

[15] = Plasma concentration in mouse at 3 mg/kg, ip after 5 mins
[16] = test system: Mus musculus; test: Drug level in mouse at 10 mg/kg, po; settings: read-out: Activity, in vivo

Compound	Cmax [1]	bioavailability [2]	pIC50 [3]	Vd [4]	pIC50 [5]	clearance [6]	half-life [7]	pIC50 [8]	concentration at […] [10]	pEC50 [11]	pIC50 [12]	pIC50 [13]	concentration at 5 min [15]	concentration [16]	selectivity ratio [9]	ED50 [13]	Activity [14]
O=C(CCc1cnc(-c2ccc(O)cn2)s1)Nc1ccccc1C(=O)O	520 nM	27%	4.69	0.62 L/kg	5.24	8.5 mL/min/kg	2.2 h	–	–	–	–	–	–	–	–	–	–
O=C(CCc1ccc(-c2ccc(O)cn2)cc1)Nc1ccccc1C(=O)O	5000 nM	57%	5.05	0.11 L/kg	5.80	0.38 mL/min/kg	5.3 h	–	–	–	–	–	–	–	–	–	–
O=C(CCc1ncc(-c2ccc(O)cn2)s1)Nc1ccccc1C(=O)O	–	–	5.03	–	5.38	–	–	–	–	–	–	–	–	–	–	–	–
O=C(CCc1cnc(-c2ccc(O)cc2Cl)s1)Nc1ccccc1C(=O)O	2100 nM	37%	5.92	0.37 L/kg	5.55	7.3 mL/min/kg	1.6 h	–	–	–	–	–	–	–	–	–	–
O=C(CCc1ccc(-c2ccc(O)cc2Cl)cc1)Nc1ccccc1C(=O)O	960 nM	5%	> 6.40	0.35 L/kg	> 6.40	18 mL/min/kg	2 h	–	–	–	–	–	–	–	–	–	–
O=C(O)c1cccnc1 [NIACIN]	–	–	–	–	–	–	–	–	–	–	–	–	18000 nM	20000 nM	–	8 mg/kg	–

Second part, led by results:

Cmax [1]	bioavailability [2]	pIC50 [3]	Vd [4]	pIC50 [5]	clearance [6]	half-life [7]	pIC50 [8]	concentration at […] [10]	pEC50 [11]	pIC50 [12]	pIC50 [13]	concentration at 5 min [15]	concentration [16]	Compound	selectivity ratio [9]	ED50 [13]	Activity [14]
30 nM	2.5%	4.72	0.88 L/kg	4.82	26 mL/min/kg	1.1 h	7.40	–	–	–	–	–	–	Cc1c(CCC(=O)Nc2ccccc2C(=O)O)cnn1-c1ccc(O)cc1	–	–	–
–	–	< 4.00	–	< 4.00	–	–	8.30	–	–	–	–	–	–	O=C(CCc1nc(-c2ccc(O)cn2)no1)Nc1ccccc1C(=O)O	–	–	–
120 nM	6%	–	1.66 L/kg	–	34 mL/min/kg	1.3 h	7.52	490000 nM	5.80	6.34	5.16	–	–	O=C(CCc1nc(-c2ccc(O)cc2)no1)Nc1ccccc1C(=O)O	> 70	9 mg/kg	inactive
